Screening results as filed in PubChem BioAssay.
H9c2 protect = modulators protecting cardiomyocytes from myocardial damage. protection from H2O2 cell death, % at 20 µM. 0.63% of 360,000 active. H9c2 cardiomyocytes, H2O2 injury protection, ATPLite, 2 h;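 active = compounds giving at least 50% protection of heart cells from peroxide-induced death in the single-dose screen, raw or plate-pattern-corrected value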;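 note: 0% = DMSO wells with peroxide and 100% = DMSO wells without peroxide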
CRFBP-R2 block = blocks CRF-induced signaling of the CRF-BP/CRF-R2 complex; HEK293 CRF-R2/CRF-BP, CRF-induced calcium fluorescence; inhibition, % at 11.8 µM; 0.59% of 350,000 active;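 active = inhibition of the ligand-induced calcium signal above about 50% at the single tested concentration, limit read from the data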
CRFR2-BP ag = agonists of human CRF-binding protein/CRF-R2 receptor complex; HEK293 CRF-R2/CRF-BP, calcium dye fluorescence (FLIPR); percent of saturating CRF peptide response; activation, % at 13.2 µM; 0.46% of 350,000 active;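 active = activation of at least 50%, plus an integration ratio under a set limit after plate pattern correction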;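 note: plate controls were neutral control wells without compound for no effect and CRF at EC100 for full effect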
hiPSC survival = hiPSC single-cell survival enhancement; ATPlite luminescence; 100% = ROCK inhibitor wells, 0% = DMSO; survival enhancement, % at 20 µM; 0.044% of 360,000 active; AID 602274; in the data active = survival enhancement above about 18%;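 note: cells exposed to compounds for 16 hours before the ATP read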
MIN6 prolif = inducers of beta-cell replication in MIN6 cells; AID 2380; MIN6 cells proliferation, ATPlite luminescence, 48 h; cells starved in 0.2% serum; 100% = growth in 10% serum; 0.29% of 330,000 active; proliferation, % at 10 µM;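 active = compounds whose signal lies at least 3.5 SD above the mean of all wells on their plate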;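 note: 0% = DMSO-treated cells in low-serum medium and 100% = 10% serum control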
UCH37 inh = human UCH37 deubiquitinating enzyme inhibition; inhibition, % (test concentration not listed); Q9Y5K5; 0.33% of 330,000 active; purified proteasome/UCH37, Ub-AMC cleavage fluorescence;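 active = mean inhibition over replicate wells above about 20%, limit read from the data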;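 note: 0% = compound-free wells with enzyme and 100% = wells lacking proteasome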
Target sequence (Q9Y5K5 whole entry, looked up): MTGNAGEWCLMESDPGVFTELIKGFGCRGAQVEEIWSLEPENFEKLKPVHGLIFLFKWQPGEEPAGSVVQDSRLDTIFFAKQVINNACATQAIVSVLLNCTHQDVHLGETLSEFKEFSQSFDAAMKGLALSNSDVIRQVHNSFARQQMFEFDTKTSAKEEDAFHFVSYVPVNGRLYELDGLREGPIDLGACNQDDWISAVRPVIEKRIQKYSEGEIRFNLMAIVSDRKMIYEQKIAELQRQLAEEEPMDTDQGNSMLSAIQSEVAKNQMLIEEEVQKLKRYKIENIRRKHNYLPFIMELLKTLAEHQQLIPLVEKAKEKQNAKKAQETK
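Reagent: Ub-AMC substrate; assay system: Proteasome-associated human UCH37 deubiquitinase; controls: no-proteasome and no-compound wells; read-out: % inhibition of Ub-AMC cleavage fluorescence; timing: 30 min preincubation with enzyme, 25 min cleavage at room temperature; signal: AMC fluorescence from Ub-AMC cleavage, excitation 355 nm, emission 460 nm; buffer or medium: Tris-HCl pH 7.4 plus ovalbumin, ATP-MgCl2, DTT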
The depositor's hits bear a star; i = inactive; x = no result shown. Only some compounds are listed: those with a hit (about 2.1% of all), similar ones and a draw of the others.

SMILES | H9c2 protect | CRFBP-R2 block | CRFR2-BP ag | hiPSC survival | MIN6 prolif | UCH37 inh
CCN(CC)S(=O)(=O)c1ccc(NC(=O)c2ccc(Sc3nncn3C)c([N+](=O)[O-])c2)cc1 | -2 | -7 | -2 | -2 | 0 | 6
O=C(NC(=S)NCC1CCCO1)C(c1ccccc1)c1ccccc1 (stereo unspecified) | -1 | 55* | 2 | -1 | -1 | -1
CC(C)(C)OC(=O)NCc1ccc(NC(=O)c2nc[nH]c2C(=O)NCCCNC(=O)c2[nH]cnc2C(=O)Nc2ccc(CNC(=O)OC(C)(C)C)cc2)cc1 | 52* | 10 | 3 | 0 | -4 | x
COc1cccc(SCc2noc(C(=O)NCCN(C)C)c2C(=O)NCCN(C)C)c1 | 6 | -3 | 0 | 0 | -5 | 32*
CC1(C)CC(=O)C2=C(C1)OC(/N=C/N1CCCC1)=C(C#N)C2c1ccccc1 (stereo unspecified) | -1 | 103* | 2 | 0 | -2 | x
CON(c1nc(Cl)nc(N(C)C)n1)S(=O)(=O)c1ccc(C)cc1 | 3 | 0 | 0 | 0 | -2 | 3
CCCn1nc(-c2ccccc2)c2nc3ccccc3nc21 | x | -43 | 106* | x | -3 | -9
C(/C=C/c1ccccc1)=NNc1nc2ccccc2s1 | x | x | x | x | x | -9
CCCS(=O)(=O)c1c(S(=O)(=O)CCC)c2c(C)cccn2c1C(=O)N/N=C/c1cc(O)cc(O)c1 | 53* | -4 | 1 | 1 | -7 | x
O=C(CCCSc1ccccc1)Nc1nc(-c2ccccn2)cs1 | 64* | -16 | 8 | 3 | -3 | 4
COc1ccccc1NC(=O)CCSc1nnnn1C | 7 | -144 | 121* | -3 | -5 | 1
Cc1c(C#N)c(N)nc2c3c(sc12)NC(=O)CC3c1ccccc1 (stereo unspecified) | 50* | -5 | -1 | 0 | 0 | -47
CC(=NNc1c(Cl)c(Cl)nc(C(=O)O)c1Cl)c1ccc(O)cc1 | x | x | x | x | x | 9
Cc1c(C(=O)Nc2nc(-c3ccccn3)cs2)oc2ccccc12 | 54* | 3 | 2 | -2 | -8 | -8
Oc1ccc(Cl)cc1/C=C/c1ccc2cccc(O)c2n1 | -17 | 3 | 3 | 0 | -5 | 3
C=CCn1c(COc2ccccc2)nnc1SC(C)C(=O)NN=Cc1cc(Cl)ccc1O (stereo unspecified) | x | x | x | x | x | -1
Oc1c(Br)cccc1/C=N/c1ncn[nH]1 | 67* | -59 | -2 | 0 | 0 | x
CN(CC(=O)Nc1ccccc1Br)C(=O)Cn1[nH]c(=O)c2ccccc2c1=O | 83* | -2 | 0 | 4 | 0 | 0
CCN(CC)c1ccc(/C=C(\C#N)C(=O)c2ccc(Br)cc2)cc1 | -12 | -329 | 301* | 4 | x | 13
O=c1cc(-c2ccncc2)oc2c1ccc1ccccc12 | 66* | -5 | -1 | -1 | -1 | -107
O/N=C/c1cc(Br)ccc1OCc1ccc(F)cc1 | -22 | 4 | 3 | -2 | -1 | x
O=C(CSC1=NNC(c2ccccn2)S1)Nc1cccc(Cl)c1 (stereo unspecified) | 61* | -6 | 0 | -1 | -3 | 5
O=[N+]([O-])c1cccc(-c2ccc(C(=S)N3CCOCC3)o2)c1 | 0 | -4 | -1 | -1 | 0 | 6
Cc1ccc(NC(=O)C(C#N)=NNc2ccc(C(=O)O)cc2)c(C)c1 | x | x | x | x | x | 14
Cc1cccc(-n2c3nc(=O)[nH]c(=O)c-3cc3cc([N+](=O)[O-])ccc32)c1 | 1 | -56 | 2 | -2 | x | -1
SMILES | H9c2 protect | CRFBP-R2 block | CRFR2-BP ag | hiPSC survival | MIN6 prolif | UCH37 inh
COc1ccc(C(C)=NNC(=O)c2nnn(-c3nonc3N)c2-c2cccs2)cc1 | x | x | x | x | x | -247
COC(=O)c1c(C)[nH]c(C(=O)COc2ccc3ccc(=O)oc3c2)c1C | 81* | 4 | -1 | 2 | 3 | -29
c1ccc(-n2nnc(-c3nccs3)n2)cc1 | -6 | 2 | -4 | 0 | -4 | 2
C=CCc1cccc(C=NNC(=O)c2ccccc2OC)c1O | x | x | x | x | x | 5
CCOc1cc(N2CCOCC2)c(OCC)cc1NC(=O)c1nn(CC)c(=O)c2ccccc12 | 54* | 8 | 0 | 0 | -8 | 1
C=CCOc1ccc(/C=C2\SC(=S)N(NS(=O)(=O)c3ccccc3)C2=O)cc1 | -2 | 53* | 1 | 0 | -1 | 7
Clc1ccc(-c2nnc(NCc3ccccc3)c3ccccc23)cc1 | -11 | 52* | -2 | -1 | -5 | 0
C[C@H](NC(=O)c1[nH]cnc1C(=O)Nc1ccc(CNC(=O)OC(C)(C)C)cc1)C(=O)OC(C)(C)C | 22 | -3 | 1 | 0 | -8 | 4
Cn1c(=O)[nH]c(=O)c2c1nc(N1CCNCC1)n2Cc1ccccc1Cl | 1 | -15 | 1 | 0 | -2 | 2
Nc1cc(=O)[nH]c(SCCOc2ccccc2)n1 | 8 | -20 | 1 | 0 | -1 | 1
O=C(NCc1ccc(F)cc1)c1cccc(S(=O)(=O)N2CCCC2)c1 | 2 | 0 | -1 | 4 | 3 | 1
O=C(CNS(=O)(=O)c1ccc([N+](=O)[O-])cc1)N/N=C\c1ccc(O)cc1 | 22 | -26 | 65* | 0 | -1 | x
CCOc1ccc(C=NNC(=O)C2CC2)cc1OC | x | x | x | x | x | 4
S=C1Cc2ccccc2N1 | -17 | -14 | 0 | 11 | x | 81*
COc1ccccc1N(CC(=O)N1CCCCC1C)S(=O)(=O)c1ccc(Cl)cc1 (stereo unspecified) | -2 | -11 | 55* | 2 | x | x
CC(C)Oc1ccccc1-c1cc(C(=O)NN=Cc2cccnc2)c2ccccc2n1 | x | x | x | x | x | 1
Cc1ccc(S(=O)(=O)N/N=C/c2ccc(OC3CSC3)cc2)cc1 | -15 | -61 | 75* | -2 | -5 | x
O=C(NN=Cc1sc(N2CCOCC2)nc1-c1ccccc1)c1cccc(S(=O)(=O)N2CCCC2)c1 | x | x | x | x | x | -3
CCOC(=O)C1=C(N)n2c(sc(=Cc3cccnc3)c2=O)=C(C(=O)OC)C1c1cccnc1 (stereo unspecified) | x | x | x | x | x | 2
O=C(NN=C1CCSC1)c1cc(Br)ccc1O | x | x | x | x | x | -13
NS(=O)(=O)c1ccc(NC(=O)CSc2nnc(COc3ccccc3Cl)n2C2CC2)cc1 | -8 | 63* | -2 | 2 | -3 | 2
Clc1ccc(C=NNC2=Nc3cccc4cccc2c34)cc1 | x | x | x | x | x | 3
NS(=O)(=O)c1ccc(N=Nc2c(=O)[nH]n3c(=O)c4c([nH]c23)CCCC4)cc1 | 4 | 48 | -1 | 8 | -1 | 21*
FC(F)(F)c1cnc(NNC(=S)Nc2ccc(Cl)cc2)c(Cl)c1 | -15 | 39 | 52* | -1 | -6 | 3
